Consider 2 compounds from PMC4245089 (International Journal of Nanomedicine, 2014).

The pIC50 is the IC50 on a negative log10 scale, so that one unit is a factor of ten.

pIC50: −log10 of the molar value. Where “and” joins values, the source holds several entries; their conditions need not be identical. Equal entries are not always repeated. Entries after “also recorded” stand apart in the source; their conditions may differ.

Series [1] has as its system P. berghei-ANKA-infected C57BL/6 mice. In words: Liver and kidney function tests. In kind it is in vivo. The settings on record: serum.
For series [2] the following is noted: mice, oral.
Another series has as its system uninfected erythrocytes. In words: Nanotized curcumin uptake assay by fluorimetry, uninfected erythrocytes. The settings on record: 1 μM. Type of series: cell-based.
Another series relates to P. berghei-ANKA. In words: Dose kinetics / antimalarial efficacy in P. berghei-ANKA-infected C57BL/6 mice. Type of series: in vivo, Plasmodium berghei. As to conditions: oral, 10 mg/kg body weight. The method in brief:
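C57BL/6 mice were infected intravenously with 2.5×10^6 P. berghei-ANKA parasites. Oral dosing began 24 h post-infection and ran twice weekly for 1 month at 10, 20 and 40 mg/kg body weight. Parasitemia was counted every fourth day, and mean survival days were recorded. Optimum dose was set by Peterson's test and mortality rate. Data are mean ± SEM, n=6.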

Series [3] in a line: Aqueous dispersibility and storage stability of lyophilized powder. Type of series: physicochemical.
The test system of a further series is parasitized erythrocytes. Put plainly: Nanotized curcumin uptake assay by fluorimetry, parasitized erythrocytes. Type of series: cell-based. The settings on record: treated (parasitized) cultures, 1 μM.
Series [4] has as its system Human fibroblast L-929 cells. Put plainly: Cell viability assay. In kind it is cell-based. The settings on record: 8.11-129.88 μmol/L; 24, 48 and 72 hours. The method in brief:
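L-929 fibroblasts seeded at 1×10^4 cells/well in DMEM. Exposed to native or nanoparticle test compound at 8.11–129.88 μmol/L for 24, 48 and 72 h. MTT (12 mM) added for 2 h at 37°C. Formazan dissolved in DMSO for 1 h at 37°C in the dark. Absorbance read at 595 nm.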

Series [5] deals with P. falciparum 3D7 strain (chloroquine sensitive). In words: Growth inhibition of blood-stage P. falciparum 3D7 by microscopy. In kind it is cell-based, Plasmodium falciparum. The method, boiled down:
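Human RBCs were infected with synchronized 3D7 ring stages and held at 10% hematocrit and 2% parasitemia, with medium changed every 24 h. Ten concentrations were run in duplicate, and stage of action was tested at 2.5 μM. Giemsa smears were read at 48 and 72 h. Percent parasitemia was taken as infected/total RBCs over at least ten fields. Dead parasites were scored by lost membrane, shrinkage or unstained cytoplasm.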

Where [6] appears, read: day 6, curcumin forms 20 mg/kg oral biweekly.
Setting [7] is: day 15, curcumin forms 20 mg/kg oral biweekly.
Setting [8] is: day 21, curcumin forms 20 mg/kg oral biweekly.

In series [1] (setting [6]), `CCN(CC)CCCC(C)Nc1ccnc2cc(Cl)ccc12` (stereo not drawn) [chloroquine] registered an ALP of 16.4±2.61 KA units, a Bilirubin of 1.15 ± 0.16 mg/dL, a Creatinine of 2.10 ± 0.24 mg/dL and an SGOT activity of 36.20±0.72 U/L. In addition, in series [1] (setting [6]), the SGPT activity stood at 39.41±4.32 U/L and the Urea was found to be 50.32 ± 2.43 mg/dL. In series [1] (setting [7]), this compound had an ALP of 10.6±2.31 KA units, a Bilirubin of 1.82 ± 0.18 mg/dL, a Creatinine of 1.60 ± 0.27 mg/dL and an SGOT activity of 33.31±0.61 U/L. In series [1] (setting [7]), this compound yielded an SGPT activity of 32.34±3.42 U/L and a Urea of 40.82 ± 2.51 mg/dL. Besides, in series [1] (setting [8]), the Bilirubin is 0.60 ± 0.24 mg/dL, the Creatinine was determined as 1.23 ± 0.17 mg/dL, the SGOT activity was 14.14±0.51 U/L and the SGPT activity came out at 30.17±3.61 U/L. The same compound gave a Urea in series [1] (setting [8]) of 33.44 ± 2.56 mg/dL.
For `COc1cc(C=CC(=O)CC(=O)C=Cc2ccc(O)c(OC)c2)ccc1O` [native curcumin, 1,7-bis(4-hydroxy 3-methoxyphenyl)-1,6-heptadiene-3,5-dione], the “time post-feeding until which curcumin was present/detectable in plasma” value in series [2] turned out to be 15 h. Moreover, the “concentration found inside the cells” value in the series with uninfected erythrocytes (first growth cycle, n=3) amounted to 240 nM; in the series on uninfected erythrocytes (second growth cycle), 100 nM; with parasitized erythrocytes (first growth cycle, n=3) it was 300 nM; in the series on parasitized erythrocytes (second growth cycle), 250 nM. Besides, the “survival (to day)” value in the series on P. berghei-ANKA is on record as 20 days. For the same compound, the “dispersibility / solubility in water” value in series [3] is given as “only soluble in organic solvents such as dimethyl sulfoxide; also recorded: completely insoluble in water”. Besides, the “cytotoxicity (growth inhibition of L-929 cells)” value in series [4] was “marginal cytotoxic effects”. Further, the ALP in series [1] (setting [6]) worked out at 30.72±2.92 KA units; in series [1] (setting [7]) it was 28.81±2.65 KA units; in series [1] (setting [8]), 36.91±2.67 KA units. For the same compound, the Bilirubin was 1.6 mg/dL and 1.60 ± 0.36 mg/dL in series [1] (setting [6]); 2.19 ± 0.20 mg/dL in series [1] (setting [7]); 2.10 mg/dL and 2.10 ± 0.25 mg/dL in series [1] (setting [8]). Further, the Creatinine in series [1] (setting [6]) turned out to be 3.29 ± 0.37 mg/dL; in series [1] (setting [7]), 2.90 ± 0.46 mg/dL; in series [1] (setting [8]) it was 2.70 ± 0.51 mg/dL. Besides, the SGOT activity in series [1] (setting [6]) is 66.43±0.65 U/L; in series [1] (setting [7]) it was 72.80±0.71 U/L; in series [1] (setting [8]), 75.71±0.47 U/L. In addition, the SGPT activity is recorded as 98.34±4.68 U/L in series [1] (setting [6]), 102.69±5.71 U/L in series [1] (setting [7]) and 136.31±6.45 U/L in series [1] (setting [8]). Moreover, the Urea in series [1] (setting [6]) was found to be 54.24 ± 2.37 mg/dL; in series [1] (setting [7]), 61.72 ± 2.61 mg/dL; in series [1] (setting [8]) it was 87.46 ± 2.54 mg/dL. Further, the pIC50 in series [5] (Plasmodium falciparum, 3D7, read-out: IC50 for growth inhibition of parasites) was 5.30. The compound further had a parasites eradicated in series [5] (synchronized ring stage culture, 2.5 μM, 72 hours) of 60%.
